Assay outcomes as filed in PubChem BioAssay.
TDP2 absorb – human TDP2 enzyme inhibitors, primary screen, biochemical, epi absorbance, recombinant enzyme | Tyrosyl-DNA phosphodiesterase 2 (Homo sapiens), O95551 | T5PNP hydrolysis, p-nitrophenol absorbance 415 nm | inhibition, % at 12.8 µM | hit rate 0.34% among 370,000 | AID 720702, 2013;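 active = inhibition above the mean of all tested compounds plus 3 SD, set per campaign, cut at about 25% in these data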
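Assay system: Recombinant human TDP2 | Quantity: 120 nM TDP2 per well | Incubation: 2 h at 37 °C | Signal: Epi absorbance | Evaluation: Percent inhibition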
CTSL1 counter – Fasciola hepatica cathepsin L1 inhibitors, primary screen, counter-screen for PFM18AAP inhibitor project, biochemical, QFRET, fluorogenic peptide substrate. recombinant F. hepatica cathepsin L1, Z-Leu-Arg-MCA fluorescence. AID 1906, 2009. hit rate 0.49% among 300,000. inhibition, % at 5.96 µM;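 active = inhibition above the mean of all tested compounds plus 3 SD, set per screening campaign, cut at about 17% in these data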
GSTO1 inh – inhibitors of recombinant GSTO1, primary screen, counter-screen for RBBP9 inhibitor project, biochemical, fluorescence polarization; Glutathione S-transferase omega-1 (Homo sapiens), P78417; AID 1974, 2009; inhibition, % at 5.96 µM; activity-based probe fluorescence polarization; hit rate 1.1% among 300,000;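 active = inhibition above the campaign mean inhibition plus 3 SD, cut at about 35% in these data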
PAD4 inh – human PAD4 inhibitors, primary screen, biochemical, fluorescence polarization, 1536-well format. Protein-arginine deiminase type-4 (Homo sapiens), Q9UM07. recombinant PAD4, RCA probe fluorescence polarization. inhibition, % at 6.36 µM. hit rate 0.41% among 330,000;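 active = percent inhibition above a cutoff equal to the mean of all tested compounds plus 3 SD, cut at about 15% in these data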
Apaf-1 inh – inhibitors of human Apaf-1 apoptosome, primary screen, biochemical, DEVD-Rh110 fluorescence, uHTS; Apoptotic protease-activating factor 1 (Homo sapiens), O14727; reconstituted apoptosome caspase-3 activity; inhibition, % at 20 µM; hit rate 0.71% among 330,000; active = inhibition of at least 40% at 20 µM
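detection = Rh110 fluorescence intensity | test system = biochemical Apaf-1 apoptosome reconstitution | also added = cytochrome c and DEVD-Rh110 substrate | schedule = 30 min plus 50 min, RT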
PAD4 FP conf – human PAD4 inhibitors, confirmation, biochemical, fluorescence polarization; inhibition, % at 6.36 µM; hit rate 28% among 1,200; shares compounds with PAD4 inh; recombinant PAD4, RCA probe fluorescence polarization;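 active = mean inhibition across replicates above the hit cutoff set by the earlier primary screen, cut at about 15% in these data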;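 also: inhibitors block active-site labeling by the probe so polarization falls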
Large screens that a line does not name were inactive (follow-up assays come after a bar, where shown). A selection: hits, their analogues and other compounds. The true share with any hit is near 1.8%.

c1ccc2c(c1)Cn1nnnc1-2	PAD4 inh 33 (no result: TDP2 absorb) | PAD4 FP conf inactive
COCC(=O)N(CCc1ccc(OC)c(OC)c1)Cc1nc2ccccc2c(=O)[nH]1	PAD4 inh 22 | PAD4 FP conf inactive
COc1ccc(N2CSC3=C(C#N)C(c4cccc(OC)c4OC)CC(=O)N3C2)cc1 (stereo not given)	none
CC1CCN(CC(=O)N2CCc3ccccc32)CC1	none
COc1ccc(NC(=O)Nc2c[nH]c(=O)[nH]c2=O)cc1	PAD4 inh 15 | PAD4 FP conf inactive
Cc1ccc(NC(=S)NCc2cccn2C)cc1	none
COc1cc(Cl)c(NC2=CC(=O)C(=O)c3ccccc32)c(OC)c1	PAD4 inh 41, Apaf-1 inh 92 (no result: CTSL1 counter, GSTO1 inh) | PAD4 FP conf 52
O=C(Oc1cccc(-c2cnc3ccccc3n2)c1)c1ccco1	PAD4 inh 24 | PAD4 FP conf 19
O=c1oc2ccccc2n1CSC1=NCCS1	PAD4 inh 17 | PAD4 FP conf inactive
CNc1ccccc(-c2ccc3ccccc3n2)c1=O	PAD4 inh 20 | PAD4 FP conf inactive
O=C(CSc1nnc(-c2cccnc2)n1Cc1ccco1)Nc1ccc(Cl)c(Cl)c1	none (no result: CTSL1 counter, GSTO1 inh, PAD4 inh, Apaf-1 inh)
COc1ccccc1CNC(=O)C(CC(C)C)NC(=O)C1CCC(C)CC1 (stereo not given)	none
COC(CNC(=O)[C@H](Cc1ccccc1)NC1(C(=O)NC2CCCCC2)CCCC1)OC	none (no result: CTSL1 counter, GSTO1 inh, PAD4 inh, Apaf-1 inh)
O=S(=O)(CCSc1nc2ccccc2s1)c1nc2ccccc2s1	PAD4 inh 50 | PAD4 FP conf 41
COc1ccc(CCN2CCC(CN3C(=S)NC[C@@H]3Cc3ccccc3)CC2)cc1OC	none (no result: CTSL1 counter, GSTO1 inh, PAD4 inh, Apaf-1 inh)
CC(COc1ccc(OC(F)(F)F)cc1)CN1CCC(C(O)(c2ccccc2)c2ccccc2)CC1 (stereo not given)	none (no result: CTSL1 counter, GSTO1 inh, PAD4 inh, Apaf-1 inh)
CCC(=O)Nc1ccc(SC#N)cc1C	PAD4 inh 40 | PAD4 FP conf 42
CCOC(=O)c1c(C)sc2c1N(C(=O)CCl)c1cc(Cl)ccc1S2	PAD4 inh 19 | PAD4 FP conf 43
CC(C)C[C@H](NC(=O)C1CC1)C(=O)N1CCC[C@H]1C(=O)NCc1ccccc1	none (no result: CTSL1 counter, GSTO1 inh, PAD4 inh, Apaf-1 inh)
COc1cc(/C=N/n2nnnc2N)ccc1OC(C)=O	none (no result: CTSL1 counter, GSTO1 inh, PAD4 inh)
Cc1cc(SC#N)cc(C)c1NC(=O)CCl	GSTO1 inh 66, PAD4 inh 25 | PAD4 FP conf inactive
CCCc1nc2c(C)cc(Br)cn2c1Cc1ccccc1OC	none (no result: CTSL1 counter, GSTO1 inh, PAD4 inh, Apaf-1 inh)
CCNC(=O)N1C[C@H]2CON(C)[C@H]2C[C@H]1c1ccc(N2CCCCC2)cc1	none (no result: CTSL1 counter, GSTO1 inh, PAD4 inh, Apaf-1 inh)
Cc1ccccc1OCC(=O)OCC(=O)NCc1ccccc1	none (no result: CTSL1 counter, GSTO1 inh)
Cc1ccc(N(Cc2cc(=O)[nH]c3ccccc23)C(=O)C(C)C)cc1	PAD4 inh 26 | PAD4 FP conf 24
CC(=O)c1ccc(OCCCC(=O)N2CCN(S(=O)(=O)c3cc(C)ccc3C)CC2)cc1	none
O=C(O)CSc1ncnc2scc(-c3ccccc3)c12	none
CCC(=O)Nc1ccccc1Sc1ncnc2scc(-c3ccccc3)c12	PAD4 inh 21 | PAD4 FP conf inactive
O=C(CN1CCCC1)N1c2ccccc2Sc2ccc(Cl)cc21	none (no result: CTSL1 counter, GSTO1 inh, PAD4 inh)
CCn1c(SC(C)C(=O)O)nc2sc3c(c2c1=O)CCC3 (stereo not given)	PAD4 inh 16 | PAD4 FP conf inactive
Cc1c(NC(=O)CSc2nccn2C)c(=O)n(-c2ccccc2)n1C	PAD4 inh active | PAD4 FP conf inactive
CCn1nnnc1SCC(=O)N(C)C1CCS(=O)(=O)C1 (stereo not given)	PAD4 inh 16 (no result: CTSL1 counter, GSTO1 inh) | PAD4 FP conf inactive
CN(c1ccc(C(=O)NCC2CCCO2)cc1)S(C)(=O)=O (stereo not given)	PAD4 inh 15 | PAD4 FP conf inactive
COC(=O)C(F)(Sc1c(C)n(C)n(-c2ccccc2)c1=O)C(F)(F)F (stereo not given)	PAD4 inh 48 | PAD4 FP conf 34
Cc1cccc(-c2nnc3n2N=C(c2ccccc2)CS3)c1	none
O=C(/C=C/c1ccccc1)C1=C(O)C(=O)N(CCO)C1c1ccccc1[N+](=O)[O-] (stereo not given)	PAD4 inh 24 | PAD4 FP conf inactive
CCOC(=O)[C@]12CCCC3=C1N(CCC3)C(=O)[C@@H](CC(=O)N1CCOCC1)C2	none (no result: CTSL1 counter, GSTO1 inh, PAD4 inh, Apaf-1 inh)
CC[N+](C)(C)CC/C=C1/c2ccccc2Sc2ccc(Cl)cc21	none
CN(C)c1ccc(NC(=S)c2ccc3ccccc3n2)cc1	PAD4 inh 38 | PAD4 FP conf inactive
COC(=O)[C@]12C[C@H](CC(=O)NCCC(C)C)C(=O)N(Cc3ccc4c(c3)OCO4)C1=C[C@H](COCc1ccccc1)O[C@@H]2C	none (no result: CTSL1 counter, GSTO1 inh, PAD4 inh, Apaf-1 inh)
CCC(=O)OCCCN1CCC2(CCC(c3ccccc3)CC2)C1=O (stereo not given)	none (no result: CTSL1 counter, GSTO1 inh, PAD4 inh, Apaf-1 inh)
